# Laboratory results as given in ChEMBL document CHEMBL1148831, “1,3-disubstituted ureas functionalized with ether groups are potent inhibitors of the soluble epoxide hydrolase with improved pharmacokinetic properties” (J Med Chem, 2007).
# Assay: Stability in human liver microsomes at 100 uM after 1 hr
# Type: ADME, Microsome
# Conditions: read-out: Stability
row,Compound,"remaining at 1 h, 100 µM"
1,CCOCCOCCOCCCCCNC(=O)NC12CC3CC(CC(C3)C1)C2,30%
2,CCOCCOCCOCCCCCCC(=O)NC12CC3CC(CC(C3)C1)C2,32%
3,CCOCCOCCOCCCCCNC(=O)CC12CC3CC(CC(C3)C1)C2,5%
4,CCOCCOCCOC1CCC(NC(=O)NC23CC4CC(CC(C4)C2)C3)CC1 (stereo unspecified),91%
5,CCCC(C)COCCCCCNC(=O)NC12CC3CC(CC(C3)C1)C2 (stereo unspecified),12%
6,CCc1ccc(OCCOCCOCCCCCNC(=O)NC23CC4CC(CC(C4)C2)C3)cc1,21%
7,O=C(NC1CCC(OCCCN2CCOCC2)CC1)NC12CC3CC(CC(C3)C1)C2 (stereo unspecified),92%
8,O=C(Nc1ccc(OCCCN2CCOCC2)cc1)NC12CC3CC(CC(C3)C1)C2,93%
9,CCCCC(C)OCCCCCNC(=O)NC12CC3CC(CC(C3)C1)C2 (stereo unspecified),12%
10,CS(=O)(=O)NCCCCCOCCCCCNC(=O)NC12CC3CC(CC(C3)C1)C2,59%
11,CCCCCOC1CCC(NC(=O)NC23CC4CC(CC(C4)C2)C3)CC1 (stereo unspecified),22%

# Now from value to molecule:
row,"remaining at 1 h, 100 µM",Compound
1,25%,CCCCOCCCCCNC(=O)NC12CC3CC(CC(C3)C1)C2
2,6.8%,CCCOCCCOCCCCCNC(=O)NC12CC3CC(CC(C3)C1)C2
3,7.5%,CCCOCCCCOCCCCCNC(=O)NC12CC3CC(CC(C3)C1)C2
4,54%,COCCOCCOCCOCCCCCNC(=O)NC12CC3CC(CC(C3)C1)C2
5,89%,O=C(NCCCCCOCCCN1CCOCC1)NC12CC3CC(CC(C3)C1)C2
6,42%,CS(=O)(=O)NCCOCCOCCCCCNC(=O)NC12CC3CC(CC(C3)C1)C2
7,56%,CCOCCOCCOc1cccc(NC(=O)NC23CC4CC(CC(C4)C2)C3)c1
8,39%,O=C(NCCCCCOCCOCCOCC(F)(F)F)NC12CC3CC(CC(C3)C1)C2

# Assay: Elimination half life in dog at 0.3 mg/kg, po
# Type: ADME, organism-based, Canis lupus familiaris
# Set-up: dose 0.3 mg/kg, route oral
# Conditions: in vivo
# Summary of the method: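 Oral gavage at 0.3 mg/kg in 3 ml tristerate at body temperature. Plasma assayed by LC/MS/MS. t1/2 from noncompartmental fit, minutes, at least three animals.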
row,Compound,half-life
1,CCOCCOCCOCCCCCNC(=O)NC12CC3CC(CC(C3)C1)C2,3 h
2,CCOCCOCCOC1CCC(NC(=O)NC23CC4CC(CC(C4)C2)C3)CC1 (stereo unspecified),1.5 h
3,O=C(NC1CCC(OCCCN2CCOCC2)CC1)NC12CC3CC(CC(C3)C1)C2 (stereo unspecified),2.17 h
4,O=C(Nc1ccc(OCCCN2CCOCC2)cc1)NC12CC3CC(CC(C3)C1)C2,2.17 h
5,CCCCCOC1CCC(NC(=O)NC23CC4CC(CC(C4)C2)C3)CC1 (stereo unspecified),2 h

# Continued, values first:
row,half-life,Compound
1,2.17 h,CCCCOCCCCCNC(=O)NC12CC3CC(CC(C3)C1)C2
2,1.5 h,O=C(NCCCCCOCCCN1CCOCC1)NC12CC3CC(CC(C3)C1)C2
3,5.33 h,CCOCCOCCOc1ccc(NC(=O)NC23CC4CC(CC(C4)C2)C3)cc1

# Assay: Elimination half life in mouse at 5 mg/kg, po
# Type: ADME, organism-based
# Set-up: dose 5 mg/kg, route oral
# Conditions: in vivo
# Summary of the method: (§1)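 Rodents dosed by oral gavage at 5 mg/kg in oleic oil solution (0.1 mL mice, 1 mL rats). Whole blood (10 μL) sampled at 0, 0.5, 1, 2, 4, 6, 8 and 24 h and analysed by LC/MS/MS. Elimination t1/2 (min) from noncompartmental fit of concentration-time data, averaged over at least three animals.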
row,half-life,Compound
1,2.67 h,CCOCCOCCOC1CCC(NC(=O)NC23CC4CC(CC(C4)C2)C3)CC1 (stereo unspecified)
2,0.25 h,O=C(NCCCCCOCCCN1CCOCC1)NC12CC3CC(CC(C3)C1)C2
3,1.33 h,O=C(NC1CCC(OCCCN2CCOCC2)CC1)NC12CC3CC(CC(C3)C1)C2 (stereo unspecified)
4,2.83 h,CCCCCOC1CCC(NC(=O)NC23CC4CC(CC(C4)C2)C3)CC1 (stereo unspecified)

# Assay: Elimination half life in rat at 5 mg/kg, po
# Type: ADME, organism-based
# Set-up: dose 5 mg/kg, route oral
# Conditions: in vivo
# Summary of the method: as §1
row,Compound,half-life
1,CCOCCOCCOCCCCCNC(=O)NC12CC3CC(CC(C3)C1)C2,0.65 h
2,CCOCCOCCOC1CCC(NC(=O)NC23CC4CC(CC(C4)C2)C3)CC1 (stereo unspecified),2.5 h
3,O=C(NC1CCC(OCCCN2CCOCC2)CC1)NC12CC3CC(CC(C3)C1)C2 (stereo unspecified),1.83 h
4,CCCCCOC1CCC(NC(=O)NC23CC4CC(CC(C4)C2)C3)CC1 (stereo unspecified),2 h

# Next, values leading:
row,half-life,Compound
1,3.33 h,O=C(NCCCCCOCCCN1CCOCC1)NC12CC3CC(CC(C3)C1)C2
2,9.67 h,CCOCCOCCOc1ccc(NC(=O)NC23CC4CC(CC(C4)C2)C3)cc1

# Assay: Partition coefficient, log P of the compound
# Type: physicochemical
# Conditions: octanol/water
row,Compound,logP
1,CCOCCOCCOCCCCCNC(=O)NC12CC3CC(CC(C3)C1)C2,3.6
2,CCOCCOCCOC1CCC(NC(=O)NC23CC4CC(CC(C4)C2)C3)CC1 (stereo unspecified),2.9
3,O=C(NC1CCC(OCCCN2CCOCC2)CC1)NC12CC3CC(CC(C3)C1)C2 (stereo unspecified),2.2
4,O=C(Nc1ccc(OCCCN2CCOCC2)cc1)NC12CC3CC(CC(C3)C1)C2,2.9
5,CCCCCOC1CCC(NC(=O)NC23CC4CC(CC(C4)C2)C3)CC1 (stereo unspecified),> 5

# Results, then the molecule that gave them:
row,logP,Compound
1,5,CCCCOCCCCCNC(=O)NC12CC3CC(CC(C3)C1)C2
2,2.4,O=C(NCCCCCOCCCN1CCOCC1)NC12CC3CC(CC(C3)C1)C2
3,3.9,CCOCCOCCOc1ccc(NC(=O)NC23CC4CC(CC(C4)C2)C3)cc1

# Assay: Stability in human liver S9 fraction at 100 uM after 1 hr
# Type: ADME, subcellular
# Conditions: read-out: Stability
# Summary of the method: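 Human liver microsomes (0.125 mg protein) or S9 (0.056 mg) in 0.1 M sodium phosphate pH 7.4, preincubated 5 min at 37°C. Compound added from 100 μM stock (final 1.0 μM). Started with NADPH-generating system (NADP, glucose 6-phosphate, G6PDH, MgCl₂), shaken 60 min at 37°C, stopped with cold ethanol with internal standard. Percent remaining vs 0-min ethanol-quenched control.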
row,Compound,"remaining at 1 h, 100 µM"
1,CCOCCOCCOCCCCCNC(=O)NC12CC3CC(CC(C3)C1)C2,11%
2,CCOCCOCCOCCCCCCC(=O)NC12CC3CC(CC(C3)C1)C2,5%
3,CCOCCOCCOC1CCC(NC(=O)NC23CC4CC(CC(C4)C2)C3)CC1 (stereo unspecified),79%
4,O=C(NC1CCC(OCCCN2CCOCC2)CC1)NC12CC3CC(CC(C3)C1)C2 (stereo unspecified),81%
5,O=C(Nc1ccc(OCCCN2CCOCC2)cc1)NC12CC3CC(CC(C3)C1)C2,97%

# More lines, now with the values ahead:
row,"remaining at 1 h, 100 µM",Compound
1,14%,COCCOCCOCCOCCCCCNC(=O)NC12CC3CC(CC(C3)C1)C2
2,34%,O=C(NCCCCCOCCCN1CCOCC1)NC12CC3CC(CC(C3)C1)C2
3,12%,CS(=O)(=O)NCCOCCOCCCCCNC(=O)NC12CC3CC(CC(C3)C1)C2
4,9%,CCOCCOCCOc1cccc(NC(=O)NC23CC4CC(CC(C4)C2)C3)c1
5,1.1%,O=C(NCCCCCOCCOCCOCC(F)(F)F)NC12CC3CC(CC(C3)C1)C2
6,70%,CCOCCOCCOc1ccc(NC(=O)NC23CC4CC(CC(C4)C2)C3)cc1
